Experimental data as given in ChEMBL document CHEMBL4411269, “Required Immunoproteasome Subunit Inhibition Profile for Anti-Inflammatory Efficacy and Clinical Candidate KZR-616 ((2 S,3 R)- N-(( S)-3-(Cyclopent-1-en-1-yl)-1-(( R)-2-methyloxiran-2-yl)-1-oxopropan-2-yl)-3-hydroxy-3-(4-methoxyphenyl)-2-(( S)-2-(2-morpholinoacetamido)propanamido)propenamide)” (J Med Chem, 2018).
The source made the active and inactive calls. The calls are words filed in the database; no cut-off is given here.

How the values were obtained:
[1] = Toxicity in Balb/c mouse assessed as effect on cage-side observations at 20 mg/kg, iv followed by dosing repeat on day 6, 8, 11, 13 and 15 and measured until day 18; assay type: organism-based; settings: in vivo
PBMC [2] = test: Antiinflammatory activity in human PBMC assessed as reduction in LPS-stimulated TNF-alpha expression at 125 nM preincubated for 1 hr followed by LPS stimulation measured after 24 hrs by ELISA; assay type: functional, cell-based
Summary of the method: (§1)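 Cryopreserved healthy-donor PBMC in RPMI 1640 with 5% heat-inactivated FBS, 250 000 cells/well. Compound (0.1% DMSO final) for 1 h at 37 °C, 5% CO2, then 4 washes with medium. Stimulated with 1 μg/mL LPS for 24 h; supernatant TNFα, IL-6 and IL-12/23p40 by electrochemiluminescent immunoassay. Mean level relative to DMSO controls, n = 6.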

[3] = biological target: T1, Proteasome subunit beta type-10 (Homo sapiens) (UniProt P40306); test: Inhibition of MECL1 in human PBMC at 125 nM by ELISA
T1 sequence (whole entry): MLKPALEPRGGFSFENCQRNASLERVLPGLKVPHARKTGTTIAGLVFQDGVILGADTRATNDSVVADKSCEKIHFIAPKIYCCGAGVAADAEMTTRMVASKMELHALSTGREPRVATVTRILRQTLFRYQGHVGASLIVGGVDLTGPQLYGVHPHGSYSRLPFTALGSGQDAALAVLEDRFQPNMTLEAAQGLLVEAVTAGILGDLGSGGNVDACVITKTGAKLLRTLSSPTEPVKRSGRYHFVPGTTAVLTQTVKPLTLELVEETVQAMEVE
Summary of the method: (§2)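 Cryopreserved healthy-donor human PBMC in RPMI 1640 with 5% heat-inactivated FBS, exposed to compound (0.1% DMSO final) for 1 h at 37 °C, 5% CO2, then washed. Subunit-specific active-site occupancy read by ProCISE: biotinylated active-site probe binding, denaturation, streptavidin capture, subunit-specific antibody and HRP chemiluminescence. Signal normalized to protein and expressed relative to DMSO controls.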

PBMC [4] = test: Cytotoxicity in human PBMC assessed as reduction in cell viability at 125 nM relative to control; assay type: cell-based; settings: 0.125 µM
Mus musculus [5] = test: In vivo inhibition of MECL-1 in Balb/c mouse splenocytes at 20 mg/kg, iv followed by dosing repeat on day 6, 8, 11, 13 and 15 and measured on 1 hr post last dose; assay type: functional, organism-based
Summary of the method: (§3)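 BALB/c mice dosed iv bolus in 10% sulfobutyl ether−β-cyclodextrin/10 mM sodium citrate pH 3.5; tissues taken 1 h after administration. Splenocytes strained and red cells lysed; kidney frozen, then bead-homogenized. Hypotonic lysate (20 mM Tris pH 8, 5 mM EDTA) at 1 mg/mL (spleen) or 5 mg/mL (kidney) run in the ProCISE active-site ELISA. Background-subtracted, protein-normalized activity relative to vehicle animals; n = 3.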

[6] = biological target: T2, Proteasome subunit beta type-8 (Homo sapiens) (UniProt P28062); test: Inhibition of LMP7 in human PBMC at 125 nM by ELISA; summary of the method: as §2
T2 sequence (whole entry): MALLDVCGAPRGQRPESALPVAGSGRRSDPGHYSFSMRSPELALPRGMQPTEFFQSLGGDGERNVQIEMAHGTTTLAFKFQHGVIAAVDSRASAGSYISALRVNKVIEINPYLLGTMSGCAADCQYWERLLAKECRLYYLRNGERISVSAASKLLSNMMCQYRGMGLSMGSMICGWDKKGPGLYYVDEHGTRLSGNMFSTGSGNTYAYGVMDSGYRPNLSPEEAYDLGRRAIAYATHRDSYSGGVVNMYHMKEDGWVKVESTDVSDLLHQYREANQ

[7] = biological target: T1, Proteasome subunit beta type-10 (Homo sapiens); test: Inhibition of MECL1 in human PBMC at 125 nM in presence of KZR-504 by ELISA; summary of the method: as §2
[8] = biological target: T2, Proteasome subunit beta type-8 (Homo sapiens); test: Inhibition of LMP7 in human PBMC at 125 nM in presence of KZR-504 by ELISA; summary of the method: as §2
PBMC [9] = test: Antiinflammatory activity in human PBMC assessed as reduction in anti-CD3/CD28 antibody-stimulated IFN-gamma expression at 125 nM preincubated for 1 hr followed by anti-CD3/CD28 antibody stimulation measured after 24 hrs by ELISA; assay type: functional, cell-based
Summary of the method: (§4)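 Healthy-donor PBMC, thawed from cryopreservation, 250 000 cells/well in RPMI 1640/5% FBS. Pretreated 1 h at 37 °C with compound alone or combined (0.1% DMSO final), washed 4 times, then stimulated 24 h with anti-CD3 and anti-CD28 antibodies. TNFα and IFNγ in supernatants by electrochemiluminescent ELISA; expressed relative to DMSO-treated controls (n = 6).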

Mus musculus [10] = test: In vivo inhibition of LMP7 in Balb/c mouse splenocytes at 20 mg/kg, iv followed by dosing repeat on day 6, 8, 11, 13 and 15 and co-treated with 5 mg/kg, iv KZR-504 and measured on 1 hr post last dose; assay type: functional, organism-based; summary of the method: as §3
Mus musculus [11] = test: Antiarthritic activity in type 2 collagen antibody/LPS induced Balb/c mouse assessed as reduction in disease burden at 20 mg/kg, iv followed by dosing repeat on day 6, 8, 11, 13 and 15 and co-treated with 5 mg/kg, iv KZR-504 and measured until day 18; assay type: functional, organism-based
Summary of the method: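 CAIA in 7−8 week old female BALB/c mice on breeder chow. Induced with 1.75 mg of a 5-antibody anti-type II collagen cocktail iv on day 0, then 25 μg LPS ip on day 3. Dosed as single iv boluses in 10% (w/v) sulfobutyl ether−β-cyclodextrin/10 mM sodium citrate (pH 3.5); vehicle-treated group included.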

PBMC [12] = test: Antiinflammatory activity in human PBMC assessed as reduction in anti-CD3/CD28 antibody-stimulated TNF-alpha expression at 125 nM preincubated for 1 hr followed by anti-CD3/CD28 antibody stimulation measured after 24 hrs by ELISA; assay type: functional, cell-based; summary of the method: as §4
PBMC [13] = test: Antiinflammatory activity in human PBMC assessed as reduction in LPS-stimulated IL-6 expression at 125 nM preincubated for 1 hr followed by LPS stimulation measured after 24 hrs by ELISA; assay type: functional, cell-based; summary of the method: as §1
PBMC [14] = test: Antiinflammatory activity in human PBMC assessed as reduction in anti-CD3/CD28 antibody-stimulated IFN-gamma expression at 250 nM preincubated for 1 hr followed by anti-CD3/CD28 antibody stimulation measured after 24 hrs in presence of KZR-504 by ELISA; assay type: functional, cell-based; summary of the method: as §4
[15] = biological target: T1, Proteasome subunit beta type-10 (Homo sapiens); settings: at 250 nM
PBMC [16] = test: Antiinflammatory activity in human PBMC assessed as reduction in anti-CD3/CD28 antibody-stimulated TNF-alpha expression at 250 nM preincubated for 1 hr followed by anti-CD3/CD28 antibody stimulation measured after 24 hrs in presence of KZR-504 by ELISA; assay type: functional, cell-based; summary of the method: as §4

| inhibition [3] | inhibition [6] | inhibition [7] | inhibition [8] | inhibition [15] | SMILES | Activity [1] | Activity (PBMC [2]) | Activity (PBMC [4]) | inhibition (Mus musculus [5]) | Activity (PBMC [9]) | inhibition (Mus musculus [10]) | Activity (Mus musculus [11]) | Activity (PBMC [12]) | Activity (PBMC [13]) | Activity (PBMC [14]) | Activity (PBMC [16]) |
| --- | --- | --- | --- | --- | --- | --- | --- | --- | --- | --- | --- | --- | --- | --- | --- | --- |
| Active | Active | Active | Active | – | COc1ccc(C[C@H](NC(=O)[C@@H](C)NC(=O)[C@H]2CC[C@H](O)CC2)C(=O)N[C@@H](CC2=CCCC2)C(=O)[C@@]2(C)CO2)cc1 | Non-Toxic | inactive | 30% | Active | Active | Active | Active | Active | inactive | – | – |
| – | – | – | – | Active | Cc1ccc(CC[C@H](NC(=O)[C@H](Cc2ccccc2)NC(=O)[C@H](CC(C)C)NC(=O)CN2CCCCCC2)C(=O)[C@@]2(C)CO2)cc1 | – | – | – | – | – | – | – | – | – | inactive | inactive |
